Assay results as given in ChEMBL document CHEMBL5338825, “Structure-Based Discovery of Inhibitors of the SARS-CoV-2 Nsp14 N7-Methyltransferase” (J Med Chem, 2023).
Calls of active or inactive are those of the source. No cut-off for these calls is given here.

How the values were obtained:
[1] = target: Replicase polyprotein 1ab (Severe acute respiratory syndrome coronavirus 2, UniProt P0DTD1); assay: Inhibition of N-terminal 6His/SUMO-tagged SARS-CoV-2 NSP14 expressed in Escherichia coli Rosetta 2 (DE3) PlysS cells using 5'GpppACCCCCCCCC-Biotin 3' and 3H-SAM as substrates incubated for 30 mins by TopCount scintillation proximity assay
[2] = target: Replicase polyprotein 1ab (Severe acute respiratory syndrome coronavirus 2) (UniProt P0DTD1); assay: Inhibition of N-terminal 6His/SUMO-tagged SARS-CoV-2 NSP14 expressed in Escherichia coli Rosetta 2 (DE3) PlysS cells using 5'GpppACCCCCCCCC-Biotin 3' and 3H-SAM as substrates at 100 uM incubated for 30 mins by TopCount scintillation proximity assay relative to control
[3] = target: Replicase polyprotein 1ab (Severe acute respiratory syndrome coronavirus 2) (UniProt P0DTD1); assay: Reversible binding affinity to Cys387 of N-terminal 6His/SUMO-tagged SARS-CoV-2 NSP14 expressed in Escherichia coli Rosetta 2 (DE3) PlysS cells using 5'GpppACCCCCCCCC-Biotin 3' and 3H-SAM as substrates incubated for 2 hrs by mass spectrometry analysis
How it was run: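 Nsp14 incubated with 20-fold molar excess of compound for 2 h at 20 °C, then taken into 0.1% formic acid. Separated by HPLC on a 5–95% acetonitrile/water gradient and analysed by ESI time-of-flight MS for protein mass shift.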

[4] = target: Replicase polyprotein 1ab (Severe acute respiratory syndrome coronavirus 2) (UniProt P0DTD1); assay: Reversible covalent inhibition of N-terminal 6His/SUMO-tagged SARS-CoV-2 NSP14 expressed in Escherichia coli Rosetta 2 (DE3) PlysS cells using 5'GpppACCCCCCCCC-Biotin 3' and 3H-SAM as substrates at 10 fold IC50 concentration incubated for 60 mins by rapid dilution method
How it was run: (§1)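 Jump dilution: Nsp14 at 100-fold its assay concentration (assay level 1.5 nM) preincubated with compound for 1 h at room temperature. Then diluted 100-fold into assay buffer containing RNA substrate and SAM, and recovery of methyltransferase activity monitored.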

[5] = target: Histone-lysine N-methyltransferase EHMT2 (Homo sapiens, UniProt Q96KQ7); assay: Inhibition of human G9a using biotin-tagged Histone H3 and 3H-SAM as substrate incubated for 1 hrs by TopCount scintillation proximity assay
How it was run: (§2)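 Radiometric concentration–response for IC50, run on panel methyltransferases showing more than 50% inhibition at a 10 μM screen. Triplicate.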

[6] = target: Histone-lysine N-methyltransferase EHMT1 (Homo sapiens, UniProt Q9H9B1); assay: Inhibition of human GLP using biotin-tagged Histone H3 and 3H-SAM as substrate incubated for 1 hrs by TopCount scintillation proximity assay; how it was run: as §2
Chain of Histone-lysine N-methyltransferase EHMT1 (Q9H9B1 whole entry): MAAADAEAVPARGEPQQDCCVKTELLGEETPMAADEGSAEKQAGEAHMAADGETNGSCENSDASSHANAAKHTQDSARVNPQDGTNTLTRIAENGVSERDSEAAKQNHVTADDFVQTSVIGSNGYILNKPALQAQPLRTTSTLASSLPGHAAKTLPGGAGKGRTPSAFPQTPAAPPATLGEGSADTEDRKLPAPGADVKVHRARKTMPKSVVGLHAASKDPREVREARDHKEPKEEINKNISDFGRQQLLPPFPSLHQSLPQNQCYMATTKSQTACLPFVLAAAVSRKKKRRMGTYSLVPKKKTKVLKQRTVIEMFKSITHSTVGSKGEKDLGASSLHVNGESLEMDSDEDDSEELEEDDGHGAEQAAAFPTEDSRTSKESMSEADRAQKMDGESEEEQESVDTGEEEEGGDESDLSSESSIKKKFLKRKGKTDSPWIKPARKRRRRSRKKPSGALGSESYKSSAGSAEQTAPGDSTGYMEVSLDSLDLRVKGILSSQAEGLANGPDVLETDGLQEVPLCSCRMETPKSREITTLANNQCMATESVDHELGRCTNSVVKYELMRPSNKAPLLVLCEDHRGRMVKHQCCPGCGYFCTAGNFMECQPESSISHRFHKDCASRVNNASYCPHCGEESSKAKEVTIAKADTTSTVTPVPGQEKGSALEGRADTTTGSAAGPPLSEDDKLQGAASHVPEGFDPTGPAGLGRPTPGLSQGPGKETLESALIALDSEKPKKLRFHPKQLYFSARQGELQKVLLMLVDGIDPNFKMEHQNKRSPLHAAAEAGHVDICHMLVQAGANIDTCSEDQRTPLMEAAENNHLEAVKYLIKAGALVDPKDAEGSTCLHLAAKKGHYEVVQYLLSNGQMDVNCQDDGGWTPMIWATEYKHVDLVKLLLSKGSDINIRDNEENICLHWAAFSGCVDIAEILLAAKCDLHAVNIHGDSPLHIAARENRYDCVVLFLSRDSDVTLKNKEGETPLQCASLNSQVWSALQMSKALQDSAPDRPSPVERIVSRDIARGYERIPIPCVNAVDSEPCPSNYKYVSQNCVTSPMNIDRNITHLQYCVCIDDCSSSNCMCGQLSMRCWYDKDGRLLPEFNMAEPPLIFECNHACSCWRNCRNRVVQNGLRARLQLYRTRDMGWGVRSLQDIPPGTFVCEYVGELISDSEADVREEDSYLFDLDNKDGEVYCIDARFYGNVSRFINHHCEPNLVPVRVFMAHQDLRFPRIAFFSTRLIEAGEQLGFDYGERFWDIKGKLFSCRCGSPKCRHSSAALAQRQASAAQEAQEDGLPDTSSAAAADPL

[7] = Aggregation property of the compound in KPi buffer at pH 7.0 assessed as formation of colloid-like particles at 3.8 uM by dynamic light scattering analysis; format: physicochemical; conditions: pH 7, 3.8 µM
How it was run: (§3)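 Compounds diluted as 8-point half-log series in filtered 50 mM KPi, pH 7.0, with 1% v/v DMSO final. Particles detected by dynamic light scattering, triplicate at each concentration. CAC taken as the intersection of separate nonlinear fits to aggregating (>10^6 scattering intensity) and non-aggregating data.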

Bacteria [8] = assay: Inhibition of beta-lactamase AmpC (unknown origin) at 3.8 uM pre-incubated with compound for 5 mins followed by substrate addition and measured after 1.5 mins by absorbance based plate reader analysis; conditions: time 6.5 min
How it was run: (§4)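 AmpC at 2 nM preincubated 5 min with compound at room temperature in 50 mM KPi, pH 7.0, with 1% v/v DMSO. Started with 50 μM CENTA (read at 405 nm) or 50 μM nitrocefin (read at 490 nm), monitored 1 min 30 s. Initial rate taken as % of DMSO control. Top concentration in triplicate; eight-point half-log curves in triplicate where inhibition exceeded 40%.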

Homo sapiens [9] = species: Homo sapiens; assay: Inhibition of MDH (unknown origin) using oxaloacetic acid as substrate at 3.8 uM preincubated with compound for 5 mins followed by substrate addition and measured after 1.5 min in the presence of NADH by absorbance based plate reader analysis; conditions: time 6.5 min
How it was run: (§5)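 MDH assay at room temperature in 50 mM KPi, pH 7.0, with 1% v/v DMSO final. Compound preincubated 5 min with 2 nM enzyme. Reaction started with 200 μM NADH plus 200 μM oxaloacetic acid, and absorbance followed at 340 nm for 1 min 30 s. Initial rate divided by the DMSO control rate. Single top concentration in triplicate; eight-point half-log curves in triplicate where inhibition exceeded 40%.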

Homo sapiens [10] = species: Homo sapiens; assay: Inhibition of MDH (unknown origin) using oxaloacetic acid as substrate at 3.8 uM preincubated with compound for 5 mins followed by substrate addition and measured after 1.5 min in the presence of NADH and 0.01% Triton-X 100 by absorbance based plate reader analysis; conditions: time 6.5 min
How it was run: (§6)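 Detergent-reversal MDH assay: 50 mM KPi, pH 7.0, with 1% v/v DMSO and 0.01% v/v Triton X-100. Enzyme at 2 nM preincubated 5 min with compound, then started with 200 μM NADH plus 200 μM oxaloacetate. A340 read for 1 min 30 s, rate normalised to DMSO control. Eight-point half-log curves in triplicate.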

Bacteria [11] = assay: Inhibition of beta-lactamase AmpC (unknown origin) at 3.8 uM pre-incubated with compound for 5 mins followed by substrate addition and measured after 1.5 mins in the presence of 0.01% Triton-X 100 by absorbance based plate reader analysis
How it was run: (§7)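 AmpC detergent-reversal assay: 50 mM KPi, pH 7.0, with 1% v/v DMSO and 0.01% v/v Triton X-100. Enzyme at 2 nM preincubated 5 min with compound, then 50 μM CENTA (405 nm) or nitrocefin (490 nm) added. Absorbance followed for 1 min 30 s and rate normalised to DMSO. Eight-point half-log curves in triplicate.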

Bacteria [12] = assay: Inhibition of beta-lactamase AmpC (unknown origin) pre-incubated with compound for 5 mins followed by substrate addition and measured after 1.5 mins by absorbance based plate reader analysis; conditions: time 6.5 min; how it was run: as §4
[13] = target: Replicase polyprotein 1ab (Severe acute respiratory syndrome coronavirus 2) (UniProt P0DTD1); assay: Non-covalent inhibition of N-terminal 6His/SUMO-tagged SARS-CoV-2 NSP14 expressed in Escherichia coli Rosetta 2 (DE3) PlysS cells using 5'GpppACCCCCCCCC-Biotin 3' and 3H-SAM as substrates at 10 fold IC50 concentration incubated for 60 mins by rapid dilution method; how it was run: as §1
[14] = target: Replicase polyprotein 1ab (Severe acute respiratory syndrome coronavirus 2) (UniProt P0DTD1); assay: Competitive inhibition of N-terminal 6His/SUMO-tagged SARS-CoV-2 NSP14 expressed in Escherichia coli Rosetta 2 (DE3) PlysS cells using 5'GpppACCCCCCCCC-Biotin 3' and 3H-SAM as substrates at increasing concentration incubated for 30 mins by TopCount scintillation proximity assay
How it was run: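 Competition pattern read from IC50 shifts. […] Separately, SAM fixed at 1.25 μM (5× Km) with RNA varied up to 0.5 μM (10× Km). A linear rise of IC50 with substrate concentration was taken as competitive inhibition.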

[15] = target: Histone-lysine N-methyltransferase SUV39H1 (Homo sapiens) (UniProt O43463); assay: Inhibition of human SUV39H1 using Biotin-tagged histone H3 and 3H-SAM as substrate at 6 uM incubated for 1 hrs by TopCount scintillation proximity assay relative to control
[16] = target: T1, Histone-lysine N-methyltransferase, H3 lysine-79 specific (Homo sapiens, UniProt Q8TEK3); assay: Inhibition of human DOT1L using chicken nucleosome and 3H-SAM as substrate at 6 uM incubated for 1 hrs by TopCount scintillation proximity assay relative to control
Target sequence in this assay (Q8TEK3 whole entry, looked up): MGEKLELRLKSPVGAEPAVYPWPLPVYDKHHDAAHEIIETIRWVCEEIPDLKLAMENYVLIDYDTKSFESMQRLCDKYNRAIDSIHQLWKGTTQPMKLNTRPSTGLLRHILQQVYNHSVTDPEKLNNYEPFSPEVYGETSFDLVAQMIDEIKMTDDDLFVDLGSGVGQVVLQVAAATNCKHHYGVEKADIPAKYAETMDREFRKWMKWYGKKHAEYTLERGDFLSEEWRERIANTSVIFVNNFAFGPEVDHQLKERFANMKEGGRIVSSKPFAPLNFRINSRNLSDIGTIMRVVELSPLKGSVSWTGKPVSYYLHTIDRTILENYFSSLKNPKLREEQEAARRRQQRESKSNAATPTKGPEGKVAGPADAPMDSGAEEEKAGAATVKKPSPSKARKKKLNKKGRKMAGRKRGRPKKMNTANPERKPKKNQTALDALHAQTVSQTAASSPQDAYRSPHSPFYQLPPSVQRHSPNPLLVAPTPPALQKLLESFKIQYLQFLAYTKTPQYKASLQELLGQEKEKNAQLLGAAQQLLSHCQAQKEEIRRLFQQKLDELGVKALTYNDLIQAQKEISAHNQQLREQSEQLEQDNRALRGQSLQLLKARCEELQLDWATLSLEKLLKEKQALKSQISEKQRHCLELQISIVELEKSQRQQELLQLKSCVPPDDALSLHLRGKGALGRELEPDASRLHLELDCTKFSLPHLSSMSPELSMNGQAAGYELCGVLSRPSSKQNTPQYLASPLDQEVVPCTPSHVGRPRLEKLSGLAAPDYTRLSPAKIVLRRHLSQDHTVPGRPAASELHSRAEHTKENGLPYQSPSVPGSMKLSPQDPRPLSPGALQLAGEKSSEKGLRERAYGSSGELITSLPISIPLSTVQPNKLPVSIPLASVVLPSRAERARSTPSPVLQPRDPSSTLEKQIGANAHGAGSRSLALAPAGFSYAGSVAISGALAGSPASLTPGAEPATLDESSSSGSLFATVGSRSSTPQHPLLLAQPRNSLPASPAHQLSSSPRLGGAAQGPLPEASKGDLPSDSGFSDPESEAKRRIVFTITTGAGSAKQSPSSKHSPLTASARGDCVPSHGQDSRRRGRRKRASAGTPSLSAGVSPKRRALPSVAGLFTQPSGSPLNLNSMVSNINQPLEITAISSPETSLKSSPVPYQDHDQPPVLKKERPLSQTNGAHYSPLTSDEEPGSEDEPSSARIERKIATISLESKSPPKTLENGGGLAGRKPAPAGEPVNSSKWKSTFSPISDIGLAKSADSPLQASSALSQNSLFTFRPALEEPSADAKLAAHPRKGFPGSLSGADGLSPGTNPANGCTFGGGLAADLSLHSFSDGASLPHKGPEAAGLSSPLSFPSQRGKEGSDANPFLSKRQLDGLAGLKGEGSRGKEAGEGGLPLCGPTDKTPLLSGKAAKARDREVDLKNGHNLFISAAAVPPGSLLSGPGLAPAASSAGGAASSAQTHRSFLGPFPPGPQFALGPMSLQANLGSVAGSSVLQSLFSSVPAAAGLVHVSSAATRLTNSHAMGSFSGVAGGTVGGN

[17] = target: Histone-lysine N-methyltransferase SMYD3 (Homo sapiens) (UniProt Q9H7B4); assay: Inhibition of human SMYD3 using biotin-tagged MAP3K2 and 3H-SAM as substrate at 6 uM incubated for 1 hrs by TopCount scintillation proximity assay relative to control
[18] = target: RNA 5'-monophosphate methyltransferase (Homo sapiens) (UniProt Q7Z5W3); assay: Inhibition of human BCDIN3D using biotin-tagged microRNA-145 and 3H-SAM as substrate at 6 uM incubated for 1 hrs by TopCount scintillation proximity assay relative to control
Chain of RNA 5'-monophosphate methyltransferase (Homo sapiens) (Q7Z5W3 whole entry): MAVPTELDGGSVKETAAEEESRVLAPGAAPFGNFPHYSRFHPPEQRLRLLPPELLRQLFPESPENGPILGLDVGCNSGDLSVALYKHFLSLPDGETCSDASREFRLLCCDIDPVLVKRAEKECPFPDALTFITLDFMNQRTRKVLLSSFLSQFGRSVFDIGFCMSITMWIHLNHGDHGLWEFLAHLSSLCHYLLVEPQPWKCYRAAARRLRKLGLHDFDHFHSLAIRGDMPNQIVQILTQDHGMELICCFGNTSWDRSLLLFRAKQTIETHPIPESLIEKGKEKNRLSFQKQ

[19] = target: T2, Protein arginine N-methyltransferase 3 (Homo sapiens, UniProt O60678); assay: Inhibition of human PRMT3 using biotin-tagged Histone H4 and 3H-SAM as substrate at 6 uM incubated for 1 hrs by TopCount scintillation proximity assay relative to control
[20] = target: Protein arginine N-methyltransferase 9 (Homo sapiens) (UniProt Q6P2P2); assay: Inhibition of human PRMT9 using biotin-tagged SAP145 and 3H-SAM as substrate at 6 uM incubated for 1 hrs by TopCount scintillation proximity assay relative to control
Chain of Protein arginine N-methyltransferase 9 (Homo sapiens) (Q6P2P2 whole entry): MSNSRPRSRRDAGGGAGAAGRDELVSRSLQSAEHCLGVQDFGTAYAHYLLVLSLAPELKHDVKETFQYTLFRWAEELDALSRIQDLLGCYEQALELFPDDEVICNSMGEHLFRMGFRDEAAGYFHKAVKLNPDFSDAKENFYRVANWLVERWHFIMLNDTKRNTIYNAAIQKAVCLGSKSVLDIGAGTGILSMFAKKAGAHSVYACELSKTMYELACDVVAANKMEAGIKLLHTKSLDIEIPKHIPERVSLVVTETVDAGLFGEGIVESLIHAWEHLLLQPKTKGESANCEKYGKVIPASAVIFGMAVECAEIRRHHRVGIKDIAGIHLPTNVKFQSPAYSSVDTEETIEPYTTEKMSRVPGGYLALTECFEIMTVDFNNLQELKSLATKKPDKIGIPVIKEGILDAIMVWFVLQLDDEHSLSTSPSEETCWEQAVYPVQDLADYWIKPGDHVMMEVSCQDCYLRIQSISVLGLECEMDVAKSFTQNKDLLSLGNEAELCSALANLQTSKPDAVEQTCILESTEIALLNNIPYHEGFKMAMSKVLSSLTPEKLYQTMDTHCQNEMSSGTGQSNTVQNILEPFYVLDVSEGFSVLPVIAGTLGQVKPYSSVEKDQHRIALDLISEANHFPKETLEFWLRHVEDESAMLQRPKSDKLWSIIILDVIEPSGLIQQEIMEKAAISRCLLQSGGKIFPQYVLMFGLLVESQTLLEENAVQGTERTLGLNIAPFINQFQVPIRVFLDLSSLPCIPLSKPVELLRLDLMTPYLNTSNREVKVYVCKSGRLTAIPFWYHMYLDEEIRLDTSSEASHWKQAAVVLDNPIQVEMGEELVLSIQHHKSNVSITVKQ

[21] = target: T3, Protein arginine N-methyltransferase 1 (Homo sapiens, UniProt Q99873); assay: Inhibition of human PRMT1 using biotin-tagged Histone H4 and 3H-SAM as substrate at 6 uM incubated for 1 hrs by TopCount scintillation proximity assay relative to control
[22] = target: T4, Histone-lysine N-methyltransferase 2A (Homo sapiens, UniProt Q03164); assay: Inhibition of human MLL1 using biotin-tagged Histone H3 and 3H-SAM as substrate at 6 uM incubated for 1 hrs by TopCount scintillation proximity assay relative to control
[23] = target: Histone-lysine N-methyltransferase EHMT1 (Homo sapiens) (UniProt Q9H9B1); assay: Inhibition of human GLP using biotin-tagged Histone H3 and 3H-SAM as substrate at 6 uM incubated for 1 hrs by TopCount scintillation proximity assay relative to control
Chain of Histone-lysine N-methyltransferase EHMT1 (Homo sapiens) (Q9H9B1 whole entry): as the sequence (Q9H9B1 whole entry) above

[24] = target: Histone-lysine N-methyltransferase SUV39H1 (Homo sapiens, UniProt O43463); assay: Inhibition of human SUV39H1 using Biotin-tagged histone H3 and 3H-SAM as substrate incubated for 1 hrs by TopCount scintillation proximity assay
How it was run: (§8)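 Radiometric human methyltransferase assay. Enzymes showing >50% inhibition at a 10 μM single-point screen went on to concentration–response in triplicate to derive IC50.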

[25] = target: T1, Histone-lysine N-methyltransferase, H3 lysine-79 specific; assay: Inhibition of human DOT1L using chicken nucleosome and 3H-SAM as substrate incubated for 1 hrs by TopCount scintillation proximity assay; how it was run: as §2
Target sequence in this assay (Q8TEK3 whole entry): as the sequence (Q8TEK3 whole entry, looked up) above

[26] = target: Histone-lysine N-methyltransferase SMYD3 (Homo sapiens, UniProt Q9H7B4); assay: Inhibition of human SMYD3 using biotin-tagged MAP3K2 and 3H-SAM as substrate incubated for 1 hrs by TopCount scintillation proximity assay; how it was run: as §8
[27] = target: RNA 5'-monophosphate methyltransferase (Homo sapiens, UniProt Q7Z5W3); assay: Inhibition of human BCDIN3D using biotin-tagged microRNA-145 and 3H-SAM as substrate incubated for 1 hrs by TopCount scintillation proximity assay; how it was run: as §2
Chain of RNA 5'-monophosphate methyltransferase (Q7Z5W3 whole entry): as the sequence (Q7Z5W3 whole entry) above

[28] = target: T2, Protein arginine N-methyltransferase 3; assay: Inhibition of human PRMT3 using biotin-tagged Histone H4 and 3H-SAM as substrate incubated for 1 hrs by TopCount scintillation proximity assay; how it was run: as §2
Target sequence in this assay (O60678 whole entry): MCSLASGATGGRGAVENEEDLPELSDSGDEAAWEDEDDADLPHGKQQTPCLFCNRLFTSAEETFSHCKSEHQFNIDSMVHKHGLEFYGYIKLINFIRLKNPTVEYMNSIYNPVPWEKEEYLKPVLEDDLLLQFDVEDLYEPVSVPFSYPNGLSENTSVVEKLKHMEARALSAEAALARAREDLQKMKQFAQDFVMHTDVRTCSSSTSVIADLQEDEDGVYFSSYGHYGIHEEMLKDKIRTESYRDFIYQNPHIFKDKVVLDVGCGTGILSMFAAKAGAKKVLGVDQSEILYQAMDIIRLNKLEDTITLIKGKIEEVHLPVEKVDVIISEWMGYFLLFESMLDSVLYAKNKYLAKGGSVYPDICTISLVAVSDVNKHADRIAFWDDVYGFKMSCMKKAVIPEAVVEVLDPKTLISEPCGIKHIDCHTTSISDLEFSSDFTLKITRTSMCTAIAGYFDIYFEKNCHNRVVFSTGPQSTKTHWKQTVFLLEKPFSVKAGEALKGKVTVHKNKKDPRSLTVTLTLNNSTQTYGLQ

[29] = target: Protein arginine N-methyltransferase 9 (Homo sapiens, UniProt Q6P2P2); assay: Inhibition of human PRMT9 using biotin-tagged SAP145 and 3H-SAM as substrate incubated for 1 hrs by TopCount scintillation proximity assay; how it was run: as §2
Chain of Protein arginine N-methyltransferase 9 (Q6P2P2 whole entry): as the sequence (Q6P2P2 whole entry) above

[30] = target: T3, Protein arginine N-methyltransferase 1; assay: Inhibition of human PRMT1 using biotin-tagged Histone H4 and 3H-SAM as substrate incubated for 1 hrs by TopCount scintillation proximity assay; how it was run: as §2
Target sequence in this assay (Q99873 whole entry): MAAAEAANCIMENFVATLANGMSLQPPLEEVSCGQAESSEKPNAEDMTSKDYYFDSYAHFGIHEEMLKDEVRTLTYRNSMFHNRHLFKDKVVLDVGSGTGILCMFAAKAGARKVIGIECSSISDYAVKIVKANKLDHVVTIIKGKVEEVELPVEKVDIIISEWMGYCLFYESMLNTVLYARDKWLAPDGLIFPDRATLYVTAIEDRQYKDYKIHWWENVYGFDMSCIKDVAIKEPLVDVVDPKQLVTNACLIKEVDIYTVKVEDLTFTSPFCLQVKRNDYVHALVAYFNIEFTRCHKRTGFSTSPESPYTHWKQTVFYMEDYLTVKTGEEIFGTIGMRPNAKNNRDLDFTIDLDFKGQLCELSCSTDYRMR

[31] = target: T4, Histone-lysine N-methyltransferase 2A; assay: Inhibition of human MLL1 using biotin-tagged Histone H3 and 3H-SAM as substrate incubated for 1 hrs by TopCount scintillation proximity assay; how it was run: as §2
Homo sapiens [32] = species: Homo sapiens; assay: Inhibition of MDH (unknown origin) using oxaloacetic acid as substrate preincubated with compound for 5 mins followed by substrate addition and measured after 1.5 min in the presence of NADH by absorbance based plate reader analysis; conditions: time 6.5 min; how it was run: as §5
[33] = Aggregation property of the compound in KPi buffer at pH 7.0 assessed as formation of colloid-like particles by dynamic light scattering analysis; format: physicochemical; how it was run: as §3
Homo sapiens [34] = species: Homo sapiens; assay: Inhibition of MDH (unknown origin) using oxaloacetic acid as substrate preincubated with compound for 5 mins followed by substrate addition and measured after 1.5 min in the presence of NADH and 0.01% Triton-X 100 by absorbance based plate reader analysis; conditions: time 6.5 min; how it was run: as §6
Bacteria [35] = assay: Inhibition of beta-lactamase AmpC (unknown origin) pre-incubated with compound for 5 mins followed by substrate addition and measured after 1.5 mins in the presence of 0.01% Triton-X 100 by absorbance based plate reader analysis; conditions: time 6.5 min; how it was run: as §7

## N#Cc1ccc(NC(=O)c2cc(C=O)n3c2CCCC3)c2cc(O)ccc12
[1]
  IC50: 8 µM
[2]
  inhibition: > 50%
[3]
  Activity: Active
[4]
  inhibition: Active
[5]
  IC50: 30 µM
[6]
  IC50: 14 µM
[7]
  Activity: Active
Bacteria [8]
  inhibition: Active
Homo sapiens [9]
  inhibition: Active
Homo sapiens [10]
  inhibition: inactive
Bacteria [11]
  inhibition: inactive

## O=C(COC(=O)c1cc(-c2ccoc2)n[nH]1)Nc1ccc(Br)cc1
Bacteria [12]
  inhibition: inactive
[13]
  inhibition: Active
[1]
  IC50: 2.2 µM
[14]
  inhibition: Active
[15]
  inhibition: > 50%
[16]
  inhibition: > 50%
[17]
  inhibition: > 50%
[18]
  inhibition: > 50%
[19]
  inhibition: > 50%
[20]
  inhibition: > 50%
[21]
  inhibition: > 50%
[22]
  inhibition: > 50%
[23]
  inhibition: > 50%
[6]
  IC50: 26 µM
[24]
  IC50: 4 µM
[25]
  IC50: 7 µM
[26]
  IC50: 8 µM
[27]
  IC50: 11 µM
[28]
  IC50: 11 µM
[29]
  IC50: 11 µM
[30]
  IC50: 15 µM
[31]
  IC50: 16 µM
Homo sapiens [32]
  inhibition: Active
[33]
  Activity: Active
Homo sapiens [34]
  inhibition: inactive
Bacteria [35]
  inhibition: inactive
